Values after ≈ are worked out from the molar mass of the structure shown.
Assays:
[1] = Antiproliferative activity against human HL60/Vinc cells; type: functional, cell-based
Summary of the method: (§1)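 IC50 is the concentration giving 50% growth inhibition, reported as mean with SD. HL-60/vinc and LoVo/DX are drug-resistant (MDR) sublines of HL-60 and LoVo. BALB/3T3 is a normal murine embryonic fibroblast line.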

LoVo [2] = assay: Resistance index, ratio of IC50 for human LoVo/DX cells to IC50 for human LoVo cells; type: functional
Summary of the method: (§2)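 Index of resistance is the IC50 in the resistant subline (HL-60/vinc or LoVo/DX) divided by the IC50 in its parental line (HL-60 or LoVo). Each IC50 is the concentration giving 50% growth inhibition. Bands are 0–2 sensitive, 2–10 moderate, above 10 strongly resistant.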

[3] = Selectivity index, ratio of IC50 for mouse BALB/3T3 cells to IC50 for human LoVo/DX cells; type: functional
Summary of the method: (§3)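 Selectivity index is the IC50 in normal murine embryonic fibroblasts (BALB/3T3) divided by the IC50 in the respective cancer line (HL-60, HL-60/vinc, LoVo or LoVo/DX). Each IC50 is the concentration giving 50% growth inhibition. SI >1.0 is taken as favourable.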

[4] = Selectivity index, ratio of IC50 for mouse BALB/3T3 cells to IC50 for human HL60/Vinc cells; type: functional; summary of the method: as §3
HL-60 [5] = assay: Selectivity index, ratio of IC50 for mouse BALB/3T3 cells to IC50 for human HL60 cells; type: functional; summary of the method: as §3
BALB/3T3 = assay: Antiproliferative activity mouse BALB/3T3 cells; type: cell-based; summary of the method: as §1
HL-60 [6] = assay: Resistance index, ratio of IC50 for human HL60/Vinc cells to IC50 for human HL60 cells; type: functional; summary of the method: as §2
LoVo [7] = assay: Antiproliferative activity against human LoVo cells; type: functional, cell-based; summary of the method: as §1
HL-60 [8] = assay: Antiproliferative activity against human HL60 cells; type: functional, cell-based; summary of the method: as §1
LoVo [9] = assay: Selectivity index, ratio of IC50 for mouse BALB/3T3 cells to IC50 for human LoVo cells; type: functional; summary of the method: as §3
[10] = Antiproliferative activity against human LoVo/DX cells; type: functional, cell-based; summary of the method: as §1
[11] = system: Staphylococcus epidermidis; assay: Antibacterial activity against methicillin-resistant Staphylococcus epidermidis 470/11; type: functional
Summary of the method: (§4)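 In vitro antibacterial test on Staphylococcus strains, including MRSE clinical isolates. Read-outs were growth inhibition zone (mm) and MIC (µg/ml). Ciprofloxacin was the reference antibiotic.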

[12] = system: Staphylococcus epidermidis; assay: Antibacterial activity against methicillin-resistant Staphylococcus epidermidis 461/11; type: functional; summary of the method: as §4
[13] = system: Staphylococcus epidermidis; assay: Antibacterial activity against Staphylococcus epidermidis ATCC 12228; type: functional; summary of the method: as §4
[14] = system: Staphylococcus epidermidis; assay: Antibacterial activity against methicillin-resistant Staphylococcus epidermidis 459/11; type: functional; summary of the method: as §4
Staphylococcus aureus [15] = assay: Antibacterial activity against Staphylococcus aureus NCTC 4163; type: functional
Staphylococcus aureus [16] = assay: Antibacterial activity against Staphylococcus aureus ATCC 29213; type: functional
Staphylococcus aureus [17] = assay: Antibacterial activity against Staphylococcus aureus ATCC 6538; type: functional
[18] = system: Staphylococcus epidermidis; assay: Antibacterial activity against methicillin-resistant Staphylococcus epidermidis 467/11; type: functional; summary of the method: as §4
[19] = system: Staphylococcus epidermidis; assay: Antibacterial activity against methicillin-resistant Staphylococcus epidermidis 466/11; type: functional; summary of the method: as §4
[20] = system: Staphylococcus epidermidis; assay: Antibacterial activity against methicillin-resistant Staphylococcus epidermidis 469/11; type: functional; summary of the method: as §4
[21] = system: Staphylococcus epidermidis; assay: Antibacterial activity against methicillin-resistant Staphylococcus epidermidis 460/11; type: functional; summary of the method: as §4
[22] = system: Staphylococcus epidermidis; assay: Antibacterial activity against methicillin-resistant Staphylococcus epidermidis 468/11; type: functional; summary of the method: as §4
[23] = system: Staphylococcus epidermidis; assay: Antibacterial activity against methicillin-resistant Staphylococcus epidermidis 488/11; type: functional; summary of the method: as §4
[24] = system: Staphylococcus epidermidis; assay: Antibacterial activity against methicillin-resistant Staphylococcus epidermidis 489/11; type: functional; summary of the method: as §4
[25] = system: Staphylococcus epidermidis; assay: Antibacterial activity against Staphylococcus epidermidis ATCC 35984; type: functional; summary of the method: as §4

| Structure (SMILES) | IC50 [1] [µM] | Ratio IC50 (LoVo [2]) | Ratio IC50 [3] | Ratio IC50 [4] | Ratio IC50 (HL-60 [5]) | IC50 (BALB/3T3) [µM] | Ratio IC50 (HL-60 [6]) | IC50 (LoVo [7]) [µM] | IC50 (HL-60 [8]) [µM] | Ratio IC50 (LoVo [9]) | IC50 [10] [µM] | other results |
| --- | --- | --- | --- | --- | --- | --- | --- | --- | --- | --- | --- | --- |
| CC[C@@H](C(=O)[C@@H](C)[C@@H](O)[C@H](C)[C@@H]1O[C@@H]([C@@H](CC)C(=O)Nc2ccc(NC(=O)[C@H](CC)[C@H]3CC[C@H](C)[C@H]([C@@H](C)[C@H](O)[C@H](C)C(=O)[C@H](CC)[C@H]4O[C@]5(C=C[C@@H](O)[C@]6(CC[C@@](C)([C@H]7CC[C@](O)(CC)[C@H](C)O7)O6)O5)[C@H](C)C[C@@H]4C)O3)cc2)CC[C@@H]1C)[C@H]1O[C@]2(C=C[C@@H](O)[C@]3(CC[C@@](C)([C@H]4CC[C@](O)(CC)[C@H](C)O4)O3)O2)[C@H](C)C[C@@H]1C | 16.1 | 0.35 | 7.2 | 1.26 | 10.07 | 20.2 | 7.99 | 8.1 | 2 | 2.49 | 2.8 | – |
| CC[C@@H](C(=O)[C@@H](C)[C@@H](O)[C@H](C)[C@@H]1O[C@@H]([C@@H](CC)C(=O)NCCc2ccc(O)c(O)c2)CC[C@@H]1C)[C@H]1O[C@]2(C=C[C@@H](O)[C@]3(CC[C@@](C)([C@H]4CC[C@](O)(CC)[C@H](C)O4)O3)O2)[C@H](C)C[C@@H]1C | 6.9 | 1.1 | 1.34 | 0.83 | 2.05 | 5.7 | 2.48 | 3.9 | 2.8 | 1.47 | 4.3 | – |
| CC[C@@H](C(=O)[C@@H](C)[C@@H](O)[C@H](C)[C@@H]1O[C@@H]([C@@H](CC)C(=O)NCCc2c[nH]cn2)CC[C@@H]1C)[C@H]1O[C@]2(C=C[C@@H](O)[C@]3(CC[C@@](C)([C@H]4CC[C@](O)(CC)[C@H](C)O4)O3)O2)[C@H](C)C[C@@H]1C | 33.1 | 1.07 | 0.99 | 1.04 | 7.79 | 34.5 | 7.46 | 32.5 | 4.4 | 1.06 | 34.8 | – |
| CC[C@@H](C(=O)[C@@H](C)[C@@H](O)[C@H](C)[C@@H]1O[C@@H]([C@@H](CC)C(=O)NCCc2ccc(F)cc2)CC[C@@H]1C)[C@H]1O[C@]2(C=C[C@@H](O)[C@]3(CC[C@@](C)([C@H]4CC[C@](O)(CC)[C@H](C)O4)O3)O2)[C@H](C)C[C@@H]1C | 6.7 | 0.57 | 19.57 | 6.8 | 20.27 | 45.8 | 2.98 | 4.1 | 2.3 | 11.2 | 2.3 | – |
| CC[C@@H](C(=O)[C@@H](C)[C@@H](O)[C@H](C)[C@@H]1O[C@@H]([C@@H](CC)C(=O)NCCCCNC(=O)[C@H](CC)[C@H]2CC[C@H](C)[C@H]([C@@H](C)[C@H](O)[C@H](C)C(=O)[C@H](CC)[C@H]3O[C@]4(C=C[C@@H](O)[C@]5(CC[C@@](C)([C@H]6CC[C@](O)(CC)[C@H](C)O6)O5)O4)[C@H](C)C[C@@H]3C)O2)CC[C@@H]1C)[C@H]1O[C@]2(C=C[C@@H](O)[C@]3(CC[C@@](C)([C@H]4CC[C@](O)(CC)[C@H](C)O4)O3)O2)[C@H](C)C[C@@H]1C | 13.5 | 0.36 | 5.13 | 1.47 | 7.28 | 19.8 | 4.95 | 10.7 | 2.7 | 1.85 | 3.9 | – |
| CC[C@@H](C(=O)[C@@H](C)[C@@H](O)[C@H](C)[C@@H]1O[C@@H]([C@@H](CC)C(=O)NCC2COCCOCCOCCOCCO2)CC[C@@H]1C)[C@H]1O[C@]2(C=C[C@@H](O)[C@]3(CC[C@@](C)([C@H]4CC[C@](O)(CC)[C@H](C)O4)O3)O2)[C@H](C)C[C@@H]1C (stereo partly drawn) | 27 | 0.35 | 3.69 | 1.16 | 1.35 | 31.3 | 1.16 | 24.1 | 23.2 | 1.3 | 8.5 | – |
| O=C(O)c1cn(C2CC2)c2cc(N3CCNCC3)c(F)cc2c1=O [CIPROFLOXACIN] | – | – | – | – | – | – | – | – | – | – | – | MIC [11]: 0.125 µg/mL (≈ 0.377 µM); MIC [12]: 0.25 µg/mL (≈ 0.754 µM); MIC [13]: 0.25 µg/mL (≈ 0.754 µM); MIC [14]: 16 µg/mL (≈ 48.3 µM); MIC (Staphylococcus aureus [15]): 0.25 µg/mL (≈ 0.754 µM); MIC (Staphylococcus aureus [16]): 0.5 µg/mL (≈ 1.51 µM); MIC (Staphylococcus aureus [17]): 0.25 µg/mL (≈ 0.754 µM); MIC [18]: 16 µg/mL (≈ 48.3 µM); MIC [19]: 2 µg/mL (≈ 6.04 µM); MIC [20]: 8 µg/mL (≈ 24.1 µM); MIC [21]: 0.125 µg/mL (≈ 0.377 µM); MIC [22]: 16 µg/mL (≈ 48.3 µM); MIC [23]: 16 µg/mL (≈ 48.3 µM); MIC [24]: 0.25 µg/mL (≈ 0.754 µM); MIC [25]: 0.125 µg/mL (≈ 0.377 µM) |
| C#CCNC(=O)[C@H](CC)[C@H]1CC[C@H](C)[C@H]([C@@H](C)[C@H](O)[C@H](C)C(=O)[C@H](CC)[C@H]2O[C@]3(C=C[C@@H](O)[C@]4(CC[C@@](C)([C@H]5CC[C@](O)(CC)[C@H](C)O5)O4)O3)[C@H](C)C[C@@H]2C)O1 | 11.3 | 0.56 | 9.6 | 3.29 | 6.47 | 37.1 | 1.97 | 6.9 | 5.7 | 5.4 | 3.9 | – |
| COc1cccc2c1C(=O)c1c(O)c3c(c(O)c1C2=O)C[C@@](O)(C(=O)CO)C[C@@H]3O[C@H]1C[C@H](N)[C@H](O)[C@H](C)O1 [DOXORUBICIN] | 1.8 | 37.94 | 0.07 | 0.27 | 12 | 0.5 | 44.5 | 0.17 | 0.04 | 2.82 | 6.5 | – |

Source: ChEMBL document CHEMBL3232897, “Synthesis, antiproliferative and antibacterial activity of new amides of salinomycin” (Bioorg Med Chem Lett, 2014)
